We go through 31 compounds from ChEMBL document CHEMBL1144285, “Pyrrolidinohydroquinazolines--a novel class of CCR3 modulators” (Bioorg Med Chem Lett, 2005).

pKi: −log10 of the molar value.

For this assay, the target named is T1, C-C chemokine receptor type 3 (Homo sapiens, UniProt P51677).
T1 sequence (P51677 whole entry): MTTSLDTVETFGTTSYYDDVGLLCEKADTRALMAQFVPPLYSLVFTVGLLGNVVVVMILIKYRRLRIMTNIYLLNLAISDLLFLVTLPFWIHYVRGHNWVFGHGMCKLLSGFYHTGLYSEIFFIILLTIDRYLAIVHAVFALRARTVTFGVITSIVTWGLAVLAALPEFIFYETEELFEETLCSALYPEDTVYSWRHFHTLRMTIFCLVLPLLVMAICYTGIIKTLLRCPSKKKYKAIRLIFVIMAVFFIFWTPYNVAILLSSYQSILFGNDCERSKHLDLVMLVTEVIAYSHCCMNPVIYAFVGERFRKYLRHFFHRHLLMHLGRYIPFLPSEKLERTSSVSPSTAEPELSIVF
Nature of the assay: Binding affinity measured for human C-C chemokine receptor type 3 expressed on human K562 cell membrane. The format is cell membranes. In short, it runs like this:
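Membranes from K562 cells transfected with human CCR3 (disrupted by nitrogen decompression, spun 40,000g, 4 °C, 1 h), 0.5–5 µg protein/well. SPA with WGA-coated PVT beads and 125I-rh eotaxin-1. Compounds added as DMSO dilutions, incubated 2 h. Buffer: 25 mM HEPES, 25 mM MgCl2, 1 mM CaCl2, 0.1% BSA. Unlabelled rh eotaxin defined nonspecific binding. Ki obtained by iterative mass-action fitting.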
With `N=c1c2c(C3CC3)csc2nc2n1CC/C2=C\c1ccccc1Br`, the pKi was 6.54. In the case of `FC(F)(F)c1ccccc1/C=C1\CCN2Cc3ccccc3N=C12` it was 5.80. For `CCC1C/C(=C\c2ccccc2Cl)C2=Nc3ccccc3CN21` (stereo unspecified), the pKi was 6.85. In the case of `Clc1ccc(/C=C2\CCN3Cc4ccccc4N=C23)cc1Cl` it was 6.14. As for `Cc1oc2nc3n(c(=N)c2c1C)CC/C3=C\c1ccccc1Br`, the figure is 6.57; as for `N=c1c2ccccc2nc2n1CC/C2=C\c1ccccc1Br`, 7.55; as for `Cc1sc2nc3n(c(=N)c2c1C)CC/C3=C\c1ccccc1Br`, 6.59.

`Fc1ccc(/C=C2\CCN3Cc4ccccc4N=C23)c(Cl)c1` showed a negative-log Ki (pKi) of 6.03. As for `CCc1ccccc1/C=C1\CCN2Cc3ccccc3N=C12`, the figure is 5.85; as for `CN(C)c1ccc(/C=C2\CCN3Cc4ccccc4N=C23)c(Cl)c1`, 5.85.

`Brc1ccccc1/C=C1\CCN2Cc3ccccc3N=C12` gave a pKi of 7.05.

Compound `CCc1ccccc1/C=C1\CCn2c1nc1ccccc1c2=N` had a pKi of 6.44.

For the compound `Clc1ccc(/C=C2\CCN3Cc4ccccc4N=C23)c(Cl)c1`, the negative-log Ki (pKi) was 5.77. As for `COc1ccc(/C=C2\CCn3c2nc2ccccc2c3=N)cc1`, the figure is 5.41; as for `Clc1cccc(Cl)c1/C=C1\CCN2Cc3ccccc3N=C12`, 5.74. As for `Clc1ccccc1/C=C1\CCN2Cc3ccccc3N=C12`, the figure is 6.96; as for `N=c1c2c3c(sc2nc2n1CC/C2=C\c1ccccc1Br)CCCC3`, 6.46.

On to `N=c1c2ccccc2nc2n1CC/C2=C\c1ccccc1Cl`, for which the negative logarithm of the Ki (pKi) is 7.46. With `N=c1c2cccnc2nc2n1CC/C2=C\c1ccccc1Br`, the pKi is 6.09.

The compound `CC(C)(C)c1csc2nc3n(c(=N)c12)CC/C3=C\c1ccccc1Br` gave a negative logarithm of the Ki (pKi) of 5.92. As for `N#C/N=c1/c2ccccc2nc2n1CC/C2=C\c1ccccc1Br`, the figure is 5.21; as for `Fc1ccc(C2C/C(=C\c3ccccc3Br)C3=Nc4ccccc4CN32)cc1` (stereo unspecified), 5.10. In the case of `CCOc1ccccc1/C=C1\CCN2Cc3ccccc3N=C12`, the pKi is 5.35. In the case of `Fc1ccccc1/C=C1\CCN2Cc3ccccc3N=C12` it was 5.85; in that of `N=c1c2ccsc2nc2n1CC/C2=C\c1ccccc1Br`, 7.55. As for `FC(F)(F)Oc1ccccc1/C=C1\CCN2Cc3ccccc3N=C12`, the figure is 5.49; as for `N=c1c2ccccc2nc2n1CC/C2=C\c1ccccc1I`, 7.12; as for `N=c1c2nc[nH]c2nc2n1CC/C2=C\c1ccccc1Br`, 6.08.

In turn, `C(=C1/CCN2Cc3ccccc3N=C12)/c1ccccc1-c1ccccc1` had a pKi of 5.54. In the case of `C/N=c1/c2ccccc2nc2n1CC/C2=C\c1ccccc1Br` it was 6.51; in that of `CCCCC1C/C(=C\c2ccccc2Br)C2=Nc3ccccc3CN21` (stereo unspecified), 6.60.
